{"source": "paper PMC3667888", "about": "(Channels, 2013)", "type_in_all_cases": "cell-based", "key": {"[1]": {"biological_target": "T1, Kv4.2 L313F mutant channels (co-injected with KChIP1b) (Rattus norvegicus, UniProt Q63881, L313F)", "T1 sequence (Q63881 1-630 L313F)": "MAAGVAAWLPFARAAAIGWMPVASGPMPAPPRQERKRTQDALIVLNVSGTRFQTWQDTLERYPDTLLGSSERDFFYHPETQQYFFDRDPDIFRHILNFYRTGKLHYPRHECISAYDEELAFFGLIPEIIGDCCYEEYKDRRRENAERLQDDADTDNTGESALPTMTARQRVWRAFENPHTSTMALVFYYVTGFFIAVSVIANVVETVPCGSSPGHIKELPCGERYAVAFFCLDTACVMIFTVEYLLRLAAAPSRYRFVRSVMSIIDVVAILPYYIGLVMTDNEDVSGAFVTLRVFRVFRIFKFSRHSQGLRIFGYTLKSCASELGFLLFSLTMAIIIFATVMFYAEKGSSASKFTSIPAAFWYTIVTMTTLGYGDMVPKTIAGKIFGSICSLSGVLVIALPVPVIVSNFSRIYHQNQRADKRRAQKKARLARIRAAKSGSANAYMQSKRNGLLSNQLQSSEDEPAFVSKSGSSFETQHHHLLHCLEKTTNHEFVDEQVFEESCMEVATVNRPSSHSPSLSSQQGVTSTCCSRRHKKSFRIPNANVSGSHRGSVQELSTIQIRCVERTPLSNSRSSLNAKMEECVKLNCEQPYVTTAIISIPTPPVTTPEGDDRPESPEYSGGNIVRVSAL", "assay": "Two-electrode voltage clamp, L313F mutant Kv4.2/KChIP1b in Xenopus oocytes", "settings": "10 µM AA", "procedure,_shortened": "(§1)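 Rat Kv4.2 (WT or QuikChange mutant) RNA co-injected equimolar with KChIP1b, 5–10 ng/oocyte, into Xenopus oocytes held 1–5 d at 17–19 °C. Two-electrode voltage clamp at room temperature in perfused Na/K methanesulfonate HEPES saline, pH 7.4–7.5, with P/−4 or P/−6 leak subtraction. Peak current at +40 mV (from −90 mV) after 10 min of 10 μM AA is expressed relative to pre-AA current. Mean ± SE, n = cells.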"}, "[2]": {"biological_target": "T2, Kv4.2 V261F mutant channels (co-injected with KChIP1b) (Rattus norvegicus, UniProt Q63881, V261F)", "T2 sequence (Q63881 1-630 V261F)": "T1 sequence (Q63881 1-630 L313F) with V261F, F313L", "assay": "Two-electrode voltage clamp, V261F mutant Kv4.2/KChIP1b in Xenopus oocytes", "procedure,_shortened": "as §1"}, "[3]": {"biological_target": "T3, Kv4.2 V261F/K318Q double mutant channels (co-injected with KChIP1b) (Rattus norvegicus, UniProt Q63881, K318Q/V261F)", "T3 sequence (Q63881 1-630 V261F/K318Q)": "T1 sequence (Q63881 1-630 L313F) with V261F, F313L, K318Q", "procedure,_shortened": "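Xenopus oocytes co-expressing rat Kv4.2 (WT or mutant) with equimolar KChIP1b were recorded by two-electrode voltage clamp at room temperature. Peak conductance was calculated as G = I/(Vm − Vh), with Vh = −100 mV, and normalized to each cell's Gmax. It was plotted against step potential without and with 10 μM AA and fit to a first-order Boltzmann function to give V1/2 and slope.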"}}, "note": "Where a chain is given by its changes, count along the chain named.", "data": [{"smiles": "CCCCC/C=C\\C/C=C\\C/C=C\\C/C=C\\CCCC(=O)O", "note": "[AA, arachidonic acid]", "values": [{"measurement": "sensitivity to AA", "setting": "[1]", "value": "retained its sensitivity to AA"}, {"measurement": "V1/2 of conductance-voltage curve with AA", "setting": "[2]; 10 µM AA, V261F", "value": "−17.1", "unit": "mV"}, {"measurement": "slope factor (k) of Boltzmann fit with AA", "setting": "[2]; 10 µM AA, V261F", "value": 10.9}, {"measurement": "inhibition at 10 µM", "setting": "[2]; read-out: inhibition of the peak K+ current", "value": 18, "unit": "%"}, {"measurement": "V1/2 of conductance-voltage curve with AA", "setting": "[3]; 10 µM AA", "value": "−19.1", "unit": "mV"}, {"measurement": "slope factor (k) of Boltzmann fit with AA", "setting": "[3]; 10 µM AA", "value": 8.4}, {"measurement": "Kd", "setting": "[3]; fitted Kd for AA inhibition of peak current, Hill equation, nH = 1, +40 mV", "value": 45.7, "unit": "µM"}]}]}
